Test results reported in ChEMBL document CHEMBL4118021, “Studies of TAK1-centered polypharmacology with novel covalent TAK1 inhibitors” (Bioorg Med Chem, 2017).
pIC50: −log10 of the molar value. Calls of active or inactive are those of the source.

Experiments:
[1] = molecular target: TGF-beta receptor type-2 (Homo sapiens) (UniProt P37173); experiment: Inhibition of human TGFBR2 (218 to 567 residues) expressed in bacterial expression system assessed as enzyme activity at 10 uM by KINOMEScan assay relative to control; set-up: scale not given: the % may be the effect or the level left
In short: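 In vitro ATP-site competition binding assay across a panel of 456 kinases, with compound tested at 1 and 10 μM.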

[2] = test system: BaF3; experiment: Antiproliferative activity against mouse BA/F3 cells harboring KRAS G12D mutant after 72 hrs by CellTiter-Glo assay; type: functional, cell-based; settings: BaF3, 72 h
[3] = molecular target: Inosine-5'-monophosphate dehydrogenase 2 (Homo sapiens) (UniProt P12268); experiment: Binding affinity to IMPDH2 in human NCI-H358 cells at 1 uM by mass spectrometry based pull down assay; type: cell-based
[4] = molecular target: Isocitrate dehydrogenase [NAD] subunit alpha, mitochondrial (Homo sapiens) (UniProt P50213); experiment: Binding affinity to IDH3A in human NCI-H358 cells at 1 uM by mass spectrometry based pull down assay; type: cell-based
[5] = molecular target: Isoleucine--tRNA ligase, cytoplasmic (Homo sapiens) (UniProt P41252); experiment: Binding affinity to IARS in human NCI-H358 cells at 1 uM by mass spectrometry based pull down assay; type: cell-based
[6] = molecular target: Actin-related protein 3 (Homo sapiens) (UniProt P61158); experiment: Binding affinity to ACTR3 in human NCI-H358 cells at 1 uM by mass spectrometry based pull down assay; type: cell-based
In short: (§1)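 NCI-H23 or NCI-H358 cells were grown and lysed. Lysates were incubated overnight at 4 °C with 1 μM biotinylated covalent probe or DMSO, then pulled down on streptavidin beads. Proteins were run on polyacrylamide gels and stained with Coomassie. Bands were excised, digested and identified by mass spectrometry.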

[7] = molecular target: AH receptor-interacting protein (Homo sapiens) (UniProt O00170); experiment: Binding affinity to AIP in human NCI-H23 cells at 1 uM by mass spectrometry based pull down assay; type: cell-based; in short: as §1
[8] = molecular target: Eukaryotic translation initiation factor 5B (Homo sapiens) (UniProt O60841); experiment: Binding affinity to EIF5B in human NCI-H23 cells at 1 uM by mass spectrometry based pull down assay; type: cell-based
[9] = molecular target: Leucine-rich repeat-containing protein 15 (Homo sapiens) (UniProt Q8TF66); experiment: Binding affinity to LRRC15 in human NCI-H23 cells at 1 uM by mass spectrometry based pull down assay; type: cell-based
[10] = molecular target: T1, 80S Ribosome (Homo sapiens) (UniProt P08865+P42677+P62753+P15880+P23396+P61247+P62701+P22090+P46782+P62081+P62241+P46781+P46783+P62280+P25398+P62277+P62263+P62841+P62244+P62249+P08708+P62269+P39019+P60866+P63220+P62266+P62847+P62851+P62854+P62979+P62857+P62273+P62861+P39023+P36578+P46777+Q02878+P18124+P62424+P62917+P32969+P27635+P62906+P62913+P30050+P26373+P40429+P50914+P61313+P18621+Q07020+Q02543+P84098+P46778+P35268+P62829+P62750+P83731+P61254+P61353+P46776+P46779+P47914+P62888+P62899+P62910+P49207+P42766+P18077+Q9Y3U8+P83881+P61927+P61513+P63173+P62891+P62945+P05388+P05386); experiment: Binding affinity to RPS12 in human NCI-H358 cells at 1 uM by mass spectrometry based pull down assay; type: cell-based
[11] = molecular target: Phospholipid hydroperoxide glutathione peroxidase GPX4 (Homo sapiens) (UniProt P36969); experiment: Binding affinity to GPX4 in human NCI-H23 cells at 1 uM by mass spectrometry based pull down assay; type: cell-based
[12] = molecular target: Cysteine and glycine-rich protein 2 (Homo sapiens) (UniProt Q16527); experiment: Binding affinity to CSRP2 in human NCI-H23 cells at 1 uM by mass spectrometry based pull down assay; type: cell-based
[13] = molecular target: 14-3-3 protein epsilon (Homo sapiens) (UniProt P62258); experiment: Binding affinity to YWHAE in human NCI-H23 cells at 1 uM by mass spectrometry based pull down assay; type: cell-based
[14] = molecular target: BLOC-2 complex member HPS6 (Homo sapiens) (UniProt Q86YV9); experiment: Binding affinity to HPS6 in human NCI-H358 cells at 1 uM by mass spectrometry based pull down assay; type: cell-based
[15] = molecular target: T1, 80S Ribosome (Homo sapiens); experiment: Binding affinity to RPL23A in human NCI-H358 cells at 1 uM by mass spectrometry based pull down assay; type: cell-based
[16] = molecular target: Endothelial differentiation-related factor 1 (Homo sapiens) (UniProt O60869); experiment: Binding affinity to EDF1 in human NCI-H23 cells at 1 uM by mass spectrometry based pull down assay; type: cell-based
[17] = molecular target: Importin subunit alpha-1 (Homo sapiens) (UniProt P52292); experiment: Binding affinity to KPNA2 in human NCI-H358 cells at 1 uM by mass spectrometry based pull down assay; type: cell-based
[18] = molecular target: T1, 80S Ribosome (Homo sapiens); experiment: Binding affinity to RPL31 in human NCI-H23 cells at 1 uM by mass spectrometry based pull down assay; type: cell-based
[19] = molecular target: Thioredoxin-like protein 1 (Homo sapiens) (UniProt O43396); experiment: Binding affinity to TXNL1 in human NCI-H23 cells at 1 uM by mass spectrometry based pull down assay; type: cell-based
[20] = molecular target: Poly(rC)-binding protein 2 (Homo sapiens) (UniProt Q15366); experiment: Binding affinity to PCBP2 in human NCI-H358 cells at 1 uM by mass spectrometry based pull down assay; type: cell-based
[21] = molecular target: 5'-nucleotidase domain-containing protein 1 (Homo sapiens) (UniProt Q5TFE4); experiment: Binding affinity to NT5DC1 in human NCI-H23 cells at 1 uM by mass spectrometry based pull down assay; type: cell-based
[22] = molecular target: Reticulon-4 (Homo sapiens) (UniProt Q9NQC3); experiment: Binding affinity to RTN4 in human NCI-H358 cells at 1 uM by mass spectrometry based pull down assay; type: cell-based
[23] = molecular target: T2, Dual specificity mitogen-activated protein kinase kinase 7 (Homo sapiens) (UniProt O14733); experiment: Binding affinity to MAP2K7 in human NCI-H358 cells at 1 uM by mass spectrometry based pull down assay; type: cell-based
T2 sequence (whole entry): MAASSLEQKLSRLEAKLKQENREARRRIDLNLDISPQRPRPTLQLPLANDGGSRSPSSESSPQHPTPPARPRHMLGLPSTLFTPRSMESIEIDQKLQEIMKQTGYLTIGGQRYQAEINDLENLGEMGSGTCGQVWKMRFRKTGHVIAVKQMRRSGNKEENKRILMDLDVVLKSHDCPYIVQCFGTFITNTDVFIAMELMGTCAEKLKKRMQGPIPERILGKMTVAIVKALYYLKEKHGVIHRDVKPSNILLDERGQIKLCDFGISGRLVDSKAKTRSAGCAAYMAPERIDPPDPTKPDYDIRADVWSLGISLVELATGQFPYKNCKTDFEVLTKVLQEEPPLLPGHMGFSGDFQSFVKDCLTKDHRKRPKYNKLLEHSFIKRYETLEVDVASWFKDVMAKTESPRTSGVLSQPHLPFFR

Endothelial differentiation-related factor 1 (Homo sapiens), sequence (O60869 whole entry): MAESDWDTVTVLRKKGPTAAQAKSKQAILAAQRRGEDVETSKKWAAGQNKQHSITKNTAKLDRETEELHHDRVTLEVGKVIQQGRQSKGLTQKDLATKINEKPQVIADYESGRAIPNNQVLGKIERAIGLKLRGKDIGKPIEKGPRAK
Leucine-rich repeat-containing protein 15 (Homo sapiens), sequence (Q8TF66 whole entry): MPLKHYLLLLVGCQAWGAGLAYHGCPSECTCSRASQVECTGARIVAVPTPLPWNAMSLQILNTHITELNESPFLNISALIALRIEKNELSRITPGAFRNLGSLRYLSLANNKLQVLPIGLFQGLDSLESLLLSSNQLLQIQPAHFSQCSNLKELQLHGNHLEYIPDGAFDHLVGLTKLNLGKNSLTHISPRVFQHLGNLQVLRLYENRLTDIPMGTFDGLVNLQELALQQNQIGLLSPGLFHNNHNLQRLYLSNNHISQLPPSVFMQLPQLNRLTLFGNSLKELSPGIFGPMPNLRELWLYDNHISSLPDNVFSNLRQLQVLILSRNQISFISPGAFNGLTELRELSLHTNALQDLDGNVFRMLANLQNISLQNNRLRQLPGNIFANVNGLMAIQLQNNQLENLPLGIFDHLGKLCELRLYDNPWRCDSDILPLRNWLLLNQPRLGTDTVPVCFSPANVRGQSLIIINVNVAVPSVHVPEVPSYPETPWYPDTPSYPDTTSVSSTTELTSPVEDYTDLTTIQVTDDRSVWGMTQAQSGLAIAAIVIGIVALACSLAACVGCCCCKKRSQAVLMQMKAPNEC
Inosine-5'-monophosphate dehydrogenase 2 (Homo sapiens), sequence (P12268 2-514 limits assumed): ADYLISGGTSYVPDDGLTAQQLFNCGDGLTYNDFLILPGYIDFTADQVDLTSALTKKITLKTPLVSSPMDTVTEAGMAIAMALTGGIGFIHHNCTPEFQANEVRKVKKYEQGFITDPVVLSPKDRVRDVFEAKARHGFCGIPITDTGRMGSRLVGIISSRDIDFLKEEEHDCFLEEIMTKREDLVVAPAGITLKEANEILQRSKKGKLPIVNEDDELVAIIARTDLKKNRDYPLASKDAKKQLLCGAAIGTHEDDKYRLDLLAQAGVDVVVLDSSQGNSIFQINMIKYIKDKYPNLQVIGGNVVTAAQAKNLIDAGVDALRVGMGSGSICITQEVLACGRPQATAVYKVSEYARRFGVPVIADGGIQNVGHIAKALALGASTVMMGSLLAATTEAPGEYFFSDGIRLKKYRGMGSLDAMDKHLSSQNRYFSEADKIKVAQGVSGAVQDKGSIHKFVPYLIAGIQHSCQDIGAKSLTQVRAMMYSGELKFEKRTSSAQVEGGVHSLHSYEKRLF
Isocitrate dehydrogenase [NAD] subunit alpha, mitochondrial (Homo sapiens), sequence (P50213 whole entry): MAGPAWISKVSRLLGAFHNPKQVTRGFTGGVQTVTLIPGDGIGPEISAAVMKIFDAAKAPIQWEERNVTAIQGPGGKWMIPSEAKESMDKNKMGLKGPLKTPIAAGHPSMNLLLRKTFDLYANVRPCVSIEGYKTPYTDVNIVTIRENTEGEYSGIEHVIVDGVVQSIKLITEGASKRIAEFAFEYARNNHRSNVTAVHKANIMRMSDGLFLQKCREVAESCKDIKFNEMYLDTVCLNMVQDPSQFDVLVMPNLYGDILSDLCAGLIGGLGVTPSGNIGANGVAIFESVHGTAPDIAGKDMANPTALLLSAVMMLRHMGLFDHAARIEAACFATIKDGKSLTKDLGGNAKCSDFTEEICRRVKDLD
Phospholipid hydroperoxide glutathione peroxidase GPX4 (Homo sapiens), sequence (P36969 whole entry): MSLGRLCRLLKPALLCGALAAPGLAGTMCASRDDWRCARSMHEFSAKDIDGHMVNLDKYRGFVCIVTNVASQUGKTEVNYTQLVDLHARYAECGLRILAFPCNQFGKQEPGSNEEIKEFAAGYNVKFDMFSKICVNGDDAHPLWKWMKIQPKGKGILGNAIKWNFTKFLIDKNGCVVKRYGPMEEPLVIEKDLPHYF
Eukaryotic translation initiation factor 5B (Homo sapiens), sequence (O60841 whole entry): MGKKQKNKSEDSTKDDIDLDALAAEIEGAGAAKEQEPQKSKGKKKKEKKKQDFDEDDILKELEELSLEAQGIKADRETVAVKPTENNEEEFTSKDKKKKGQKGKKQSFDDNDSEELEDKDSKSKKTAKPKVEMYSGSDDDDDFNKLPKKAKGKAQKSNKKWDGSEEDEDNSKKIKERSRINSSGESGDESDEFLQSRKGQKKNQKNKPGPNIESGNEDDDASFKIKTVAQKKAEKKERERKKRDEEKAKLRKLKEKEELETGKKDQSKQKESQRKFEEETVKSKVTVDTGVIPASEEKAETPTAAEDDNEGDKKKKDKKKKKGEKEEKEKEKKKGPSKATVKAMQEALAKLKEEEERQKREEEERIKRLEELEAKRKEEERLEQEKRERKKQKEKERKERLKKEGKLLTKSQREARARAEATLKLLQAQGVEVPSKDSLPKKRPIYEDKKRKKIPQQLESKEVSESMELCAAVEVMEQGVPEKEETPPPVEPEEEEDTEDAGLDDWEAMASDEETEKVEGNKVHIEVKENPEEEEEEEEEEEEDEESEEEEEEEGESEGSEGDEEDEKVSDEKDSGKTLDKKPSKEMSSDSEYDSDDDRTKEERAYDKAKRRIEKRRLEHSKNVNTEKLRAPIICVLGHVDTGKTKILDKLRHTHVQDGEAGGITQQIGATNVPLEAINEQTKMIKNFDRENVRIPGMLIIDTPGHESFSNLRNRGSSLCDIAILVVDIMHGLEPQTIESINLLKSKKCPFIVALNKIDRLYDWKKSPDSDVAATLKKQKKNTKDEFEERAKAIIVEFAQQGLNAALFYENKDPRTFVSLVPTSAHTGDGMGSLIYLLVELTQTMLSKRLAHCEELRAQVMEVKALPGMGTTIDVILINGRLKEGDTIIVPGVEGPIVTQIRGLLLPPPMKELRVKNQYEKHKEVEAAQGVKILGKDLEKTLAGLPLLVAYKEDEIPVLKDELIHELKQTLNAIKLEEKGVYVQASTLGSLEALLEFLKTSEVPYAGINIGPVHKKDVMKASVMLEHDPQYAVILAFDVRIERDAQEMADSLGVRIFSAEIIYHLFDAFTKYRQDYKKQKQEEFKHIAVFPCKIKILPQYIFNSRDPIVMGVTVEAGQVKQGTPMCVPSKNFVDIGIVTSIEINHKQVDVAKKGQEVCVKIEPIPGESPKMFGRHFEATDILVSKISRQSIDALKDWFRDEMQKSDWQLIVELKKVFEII
Cysteine and glycine-rich protein 2 (Homo sapiens), sequence (Q16527 whole entry): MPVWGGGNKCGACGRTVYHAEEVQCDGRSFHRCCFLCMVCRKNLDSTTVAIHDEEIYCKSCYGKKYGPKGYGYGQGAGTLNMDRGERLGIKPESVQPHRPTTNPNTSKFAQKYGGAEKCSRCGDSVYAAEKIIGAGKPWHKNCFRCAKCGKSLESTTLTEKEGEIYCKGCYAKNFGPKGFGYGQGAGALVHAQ
AH receptor-interacting protein (Homo sapiens), sequence (O00170 whole entry): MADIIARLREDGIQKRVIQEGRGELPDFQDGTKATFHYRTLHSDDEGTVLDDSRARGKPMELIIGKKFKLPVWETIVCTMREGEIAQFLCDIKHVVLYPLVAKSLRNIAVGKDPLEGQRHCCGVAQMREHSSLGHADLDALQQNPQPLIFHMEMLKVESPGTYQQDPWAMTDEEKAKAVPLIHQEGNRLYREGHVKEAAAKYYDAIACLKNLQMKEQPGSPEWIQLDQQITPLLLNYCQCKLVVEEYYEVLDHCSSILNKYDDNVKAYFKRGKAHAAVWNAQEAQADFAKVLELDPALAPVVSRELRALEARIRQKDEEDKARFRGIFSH
Reticulon-4 (Homo sapiens), sequence (Q9NQC3 whole entry): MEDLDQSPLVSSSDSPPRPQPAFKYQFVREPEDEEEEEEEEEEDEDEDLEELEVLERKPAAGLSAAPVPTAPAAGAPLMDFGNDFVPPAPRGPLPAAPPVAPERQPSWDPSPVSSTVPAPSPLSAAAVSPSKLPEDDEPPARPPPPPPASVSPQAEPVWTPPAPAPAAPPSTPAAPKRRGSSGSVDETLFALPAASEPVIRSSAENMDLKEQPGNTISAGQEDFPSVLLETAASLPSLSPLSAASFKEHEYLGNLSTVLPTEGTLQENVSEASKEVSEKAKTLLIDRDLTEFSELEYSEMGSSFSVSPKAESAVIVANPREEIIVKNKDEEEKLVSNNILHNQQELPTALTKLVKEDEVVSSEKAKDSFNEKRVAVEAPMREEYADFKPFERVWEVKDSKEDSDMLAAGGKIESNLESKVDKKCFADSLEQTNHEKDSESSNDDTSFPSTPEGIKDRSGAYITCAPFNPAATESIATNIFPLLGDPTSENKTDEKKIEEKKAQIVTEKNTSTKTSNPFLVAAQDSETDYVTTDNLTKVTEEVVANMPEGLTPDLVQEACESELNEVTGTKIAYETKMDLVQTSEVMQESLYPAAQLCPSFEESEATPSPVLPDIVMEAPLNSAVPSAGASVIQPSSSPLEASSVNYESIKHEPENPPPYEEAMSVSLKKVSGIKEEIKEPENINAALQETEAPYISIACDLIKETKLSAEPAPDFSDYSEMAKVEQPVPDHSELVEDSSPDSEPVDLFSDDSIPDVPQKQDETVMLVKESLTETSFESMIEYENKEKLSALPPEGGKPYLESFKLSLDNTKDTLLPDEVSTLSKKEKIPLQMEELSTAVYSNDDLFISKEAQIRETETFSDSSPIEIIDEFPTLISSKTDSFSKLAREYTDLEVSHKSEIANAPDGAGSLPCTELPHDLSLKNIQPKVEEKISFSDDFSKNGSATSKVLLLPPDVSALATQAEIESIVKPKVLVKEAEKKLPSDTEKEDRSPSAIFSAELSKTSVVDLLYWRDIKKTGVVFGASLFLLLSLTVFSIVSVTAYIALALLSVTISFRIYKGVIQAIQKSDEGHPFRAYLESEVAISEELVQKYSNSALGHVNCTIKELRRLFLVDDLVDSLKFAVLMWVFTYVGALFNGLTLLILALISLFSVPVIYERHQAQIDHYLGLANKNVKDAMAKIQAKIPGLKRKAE
14-3-3 protein epsilon (Homo sapiens), sequence (P62258 whole entry): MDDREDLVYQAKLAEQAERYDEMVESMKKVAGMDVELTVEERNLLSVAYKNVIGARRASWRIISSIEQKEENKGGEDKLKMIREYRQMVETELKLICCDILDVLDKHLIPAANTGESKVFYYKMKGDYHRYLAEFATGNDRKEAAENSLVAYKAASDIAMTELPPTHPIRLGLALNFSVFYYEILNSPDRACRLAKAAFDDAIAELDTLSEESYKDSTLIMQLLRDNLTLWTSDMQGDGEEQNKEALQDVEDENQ

COc1cc(O)c2c(c1)/C=C/C[C@H](O)[C@H](O)C(=O)/C=C\C[C@H](C)OC2=O
0.9%: Activity [1]
8.40: pIC50 [2]

C=CC(=O)Nc1ccccc1Nc1nc(Nc2ccc(N3CCN(CCOCCOCCOCCNC(=O)CCCC[C@@H]4SC[C@@H]5NC(=O)N[C@@H]54)CC3)cc2)ncc1Cl
active: Activity [3] | Activity [4] | Activity [5] | Activity [6] | Activity [7] | Activity [8] | Activity [9] | Activity [10] | Activity [11] | Activity [12] | Activity [13] | Activity [14] | Activity [15] | Activity [16] | Activity [17] | Activity [18] | Activity [19] | Activity [20] | Activity [21] | Activity [22] | Activity [23]
